This is an account of results in ChEMBL document CHEMBL1154413, “In vitro activities of different inhibitors of bacterial transcription against Staphylococcus epidermidis biofilm” (Antimicrob Agents Chemother, 2007).

In experiment [1] the test system is Staphylococcus epidermidis. As to the kind of experiment: Antimicrobial activity against Staphylococcus epidermidis. It is filed as functional. The procedure, abridged:
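S. epidermidis RP62A; broth microdilution per CLSI in Mueller-Hinton broth, inoculum 5 × 10^5 CFU/ml, 37°C for 24 h before reading. Triplicate.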

The subject of experiment [2] is Staphylococcus epidermidis. Kind of experiment: Ratio of MBC for Staphylococcus epidermidis to MIC for Staphylococcus epidermidis. It is filed as functional. Put shortly: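 MBC obtained by extending the CLSI MIC assay (MHB, 5 × 10^5 CFU/ml, 37°C, 24 h): well portions serially diluted, spotted on MHB agar, incubated 37°C, read at 24 h as lowest concentration giving 0.1% survival. Triplicate.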

For experiment [3], the system named is Staphylococcus epidermidis. As to the kind of experiment: Inhibition of Staphylococcus epidermidis biofilm formation assessed as reduction of >2 log 10 bacterial count in biofilm after 24 hrs. In kind it is functional, organism-based. The procedure, abridged:
(§1)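 S. epidermidis RP62A biofilms grown 24 h at 37°C from 10^7 CFU/ml in MHB in polystyrene microtiter wells, rinsed, then exposed 24 h at 37°C without shaking to compound in MHB (1× to 16× MIC). Washed, lysed with DMSO, bacterial ATP read by luciferase/luciferin bioluminescence, converted to log10 CFU/well via calibration against plate counts; reduction versus unchallenged biofilm. Triplicate.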

Experiment [4] can be described thus: Inhibition of Staphylococcus epidermidis RNA polymerase mediated transcription. The procedure, abridged:
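Transcription measured on toluene-permeabilized S. epidermidis cells, endogenous DNA as template; [5-3H]UTP incorporation read out, concentration giving 50% inhibition calculated. Triplicate.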

In experiment [5] the test system is Staphylococcus epidermidis. Kind of experiment: Inhibition of Staphylococcus epidermidis biofilm formation assessed as log 10 reduction of bacterial count in biofilm at 0.025 ug/ml per well after 24 hrs. In kind it is functional. Put shortly:
as §1

The subject of experiment [6] is Staphylococcus epidermidis. Kind of experiment: Inhibition of Staphylococcus epidermidis biofilm formation assessed as log 10 reduction of bacterial count in biofilm at 4 times MIC per well after 24 hrs. It is filed as functional. Put shortly:
as §1

SMILES strings stand for the structures. ≈ marks a conversion by molar mass, not a printed value. Calls of active or inactive are those of the source.

As a reminder, the MBC is the smallest concentration meeting the test's criterion for killing. Lower therefore signals more potent killing. As a reminder, the MIC is the smallest concentration in the dilution series that meets the test's criterion for growth inhibition. Read a low MIC as greater potency. What is called IC50 is the point on the concentration scale where inhibition reaches its midpoint. Regarding `CC(=O)Nc1c2sscc-2n(C)c1=O` [THIOLUTIN], in experiment [1], the MBC was found to be 12.5 µg/mL (≈ 54.8 µM) and the MIC was 6.25 µg/mL (≈ 27.4 µM). Besides, the Ratio in experiment [2] was 2. Further, in experiment [3], the outcome was inactive. In experiment [4], the half-maximal inhibitory concentration (IC50) was above 100 µg/mL.

Turning to `CC(=O)Nc1c2sscc-2[nH]c1=O` [HOLOMYCIN], in experiment [1], the MBC turned out to be 50 µg/mL (≈ 233 µM) and the MIC was 12.5 µg/mL (≈ 58.3 µM). For the same compound, the Ratio in experiment [2] is given as 4. For the same compound, in experiment [3], the outcome was inactive. Further, the IC50 in experiment [4] is above 100 µg/mL.

In experiment [1], `CNC(=O)[C@@H](C)[C@H]1C(=O)/C(=C(O)/C=C/C(C)=C/[C@@H](C)[C@H]2O[C@@]3(C)O[C@H](C=C[C@@]34CO4)[C@@H]2C)C(=O)N1[C@@H]1CC[C@H](O)[C@H](C)O1` [STREPTOLYDIGIN] came in with an MBC of 100 µg/mL (≈ 166 µM) and an MIC of 50 µg/mL (≈ 83.2 µM). For the same compound, the Ratio in experiment [2] is reported as 2. Moreover, the outcome in experiment [3] was inactive. This compound gave an IC50 in experiment [4] of 2.3 µg/mL (≈ 3.83 µM).

As to `CO[C@H]1/C=C/O[C@@]2(C)Oc3c(C)c(O)c4c(O)c(c(/C=N/N5CCN(C)CC5)c(O)c4c3C2=O)NC(=O)/C(C)=C\C=C\[C@H](C)[C@H](O)[C@@H](C)[C@@H](O)[C@@H](C)[C@H](OC(C)=O)[C@@H]1C` [RIFAMPIN], in experiment [1], the minimal bactericidal concentration (MBC) was 0.006 µg/mL (≈ 0.00729 µM) and the MIC amounted to 0.006 µg/mL (≈ 0.00729 µM). The Ratio in experiment [2] is given as 1. Further, the result in experiment [3] was inactive. The IC50 in experiment [4] amounted to 0.04 µg/mL (≈ 0.0486 µM).

Consider `CO[C@H]1/C=C/O[C@@]2(C)Oc3c(C)c(O)c4c(O)c(c(/C=N/N5CCN(C6CCCC6)CC5)c(O)c4c3C2=O)NC(=O)/C(C)=C\C=C\[C@H](C)[C@H](O)[C@@H](C)[C@@H](O)[C@@H](C)[C@H](OC(C)=O)[C@@H]1C` [RIFAPENTINE], for which, in experiment [1], the MBC was 0.025 µg/mL (≈ 0.0285 µM) and it took 0.012 µg/mL (≈ 0.0137 µM) to inhibit growth (MIC). Moreover, the Ratio in experiment [2] was found to be 2. The outcome in experiment [3] was inactive. The half-maximal inhibitory concentration (IC50) in experiment [4] came out at 0.08 µg/mL (≈ 0.0912 µM). Moreover, the Activity in experiment [5] was 1.5.

`O/N=C(\Nc1cccc(Cl)c1)c1ccc(Cl)c(C(F)(F)F)c1`: the Activity in experiment [6] was determined as 3. In experiment [1], this compound returned an MBC of 25 µg/mL (≈ 71.6 µM) and a minimum inhibitory concentration (MIC) of 25 µg/mL (≈ 71.6 µM). In addition, the Ratio in experiment [2] worked out at 1. The compound also returned an IC50 in experiment [4] of 2.3 µg/mL (≈ 6.59 µM).

In experiment [1], `CO[C@H]1/C=C/O[C@@]2(C)Oc3c(C)c(O)c4c(O)c(c5c(nc6cc(C)ccn65)c4c3C2=O)NC(=O)/C(C)=C\C=C\[C@H](C)[C@H](O)[C@@H](C)[C@@H](O)[C@@H](C)[C@H](OC(C)=O)[C@@H]1C` [RIFAXIMIN] showed an MBC of 0.025 µg/mL (≈ 0.0318 µM) and an MIC of 0.012 µg/mL (≈ 0.0153 µM). Also, the Ratio in experiment [2] was 2. For the same compound, the outcome in experiment [3] was inactive. Also, in experiment [4], the IC50 is 0.07 µg/mL (≈ 0.0891 µM). Besides, the Activity in experiment [5] was found to be 1.5.

Consider `O/N=C(\Nc1ccccc1)c1cccc(C(F)(F)F)c1`, for which, in experiment [6], the Activity came to 3. Besides, in experiment [1], the MBC was 100 µg/mL (≈ 357 µM) and it took 100 µg/mL (≈ 357 µM) to inhibit growth (MIC). In addition, the Ratio in experiment [2] stood at 1. The IC50 in experiment [4] turned out to be 4.2 µg/mL (≈ 15 µM).

In the case of `CCOC(=O)c1c(NC(=O)Nc2ccccc2)sc2c1CCCCCC2`, in experiment [1], the minimum bactericidal concentration (MBC) is above 100 µg/mL and the MIC is 6.25 µg/mL (≈ 16.8 µM). For the same compound, the Ratio in experiment [2] was above 18. Also, in experiment [3], the result was inactive. The same compound displayed an IC50 in experiment [4] of 0.5 µg/mL (≈ 1.34 µM).

Take `C=CCN1C(=O)/C(=C/c2ccc(-c3cccc(C(=O)O)c3)o2)SC1=S`: the Activity in experiment [6] is reported as 1.8. In experiment [1], this compound showed an MBC of 25 µg/mL (≈ 67.3 µM) and an MIC of 12.5 µg/mL (≈ 33.7 µM). Also, in experiment [2], the Ratio came out at 2. Besides, the result in experiment [3] was inactive. Further, the half-inhibitory concentration (IC50) in experiment [4] was found to be 2.5 µg/mL (≈ 6.73 µM).
